The values below come from ChEMBL document CHEMBL1914368, “Imidazo[1,5-a]quinoxalines as irreversible BTK inhibitors for the treatment of rheumatoid arthritis” (Bioorg Med Chem Lett, 2011).

Data set [1] concerns the target T1, Aryl hydrocarbon receptor (Mus musculus, UniProt P30561).
T1 sequence (P30561 whole entry): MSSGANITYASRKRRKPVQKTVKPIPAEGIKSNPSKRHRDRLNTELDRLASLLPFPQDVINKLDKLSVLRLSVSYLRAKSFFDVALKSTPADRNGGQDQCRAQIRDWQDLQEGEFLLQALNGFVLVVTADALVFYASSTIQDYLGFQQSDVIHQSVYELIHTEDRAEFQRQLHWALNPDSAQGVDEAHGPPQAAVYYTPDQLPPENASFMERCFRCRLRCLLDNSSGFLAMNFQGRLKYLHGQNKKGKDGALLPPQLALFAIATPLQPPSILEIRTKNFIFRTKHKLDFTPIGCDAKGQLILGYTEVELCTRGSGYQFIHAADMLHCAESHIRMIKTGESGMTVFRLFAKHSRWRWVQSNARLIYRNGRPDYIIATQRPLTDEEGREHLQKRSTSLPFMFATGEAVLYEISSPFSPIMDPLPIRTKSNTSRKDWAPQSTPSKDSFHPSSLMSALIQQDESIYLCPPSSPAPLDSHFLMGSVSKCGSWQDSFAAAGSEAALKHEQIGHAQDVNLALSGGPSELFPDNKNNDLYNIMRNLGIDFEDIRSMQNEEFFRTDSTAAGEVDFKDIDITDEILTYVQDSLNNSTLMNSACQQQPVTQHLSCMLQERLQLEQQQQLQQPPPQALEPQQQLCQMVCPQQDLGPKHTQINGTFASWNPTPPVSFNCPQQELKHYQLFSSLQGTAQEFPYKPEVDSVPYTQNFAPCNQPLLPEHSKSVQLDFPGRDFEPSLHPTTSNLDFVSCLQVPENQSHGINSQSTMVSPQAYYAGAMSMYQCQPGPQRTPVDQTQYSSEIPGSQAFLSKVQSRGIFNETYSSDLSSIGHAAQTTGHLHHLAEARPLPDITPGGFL
As to the kind of experiment: Agonist activity at Ah receptor in genetically engineered mouse cells expressing firefly luciferase gene by CALUX transactivational assay. The data set is classed as functional.

Data set [2] deals with T2, Tyrosine-protein kinase Lyn (Homo sapiens, UniProt P07948). In words: Inhibition of LYN-A expressed in Sf9 cells preincubated for 60 mins measured after 60 mins by TR-FRET Assay. A digest of the protocol: (§1)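 The compound was pre-incubated with the kinase before the enzymatic reaction was started. IC50 values are averages of two or more determinations.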
Background: Time-resolved FRET reads energy transfer from a long-lived donor to a nearby acceptor.

A short description of data set [3]: AUC (0 to infinity) in mouse at 10 mg/kg, po. The data set is classed as ADME, organism-based. Also on record: time infinity, dose 10 mg/kg, route oral. The conditions noted are these: plasma.
Data set [4] in a line: Half life in mouse at 10 mg/kg, po. It counts as ADME, organism-based. Also on record: dose 10 mg/kg, route oral. The conditions noted are these: in vivo.
For data set [5], the target named is T3, Proto-oncogene tyrosine-protein kinase Src (Homo sapiens, UniProt P12931). As to the kind of experiment: Inhibition cSRC expressed in Sf9 cells preincubated for 60 mins measured after 60 mins by TR-FRET Assay.
A short description of data set [6]: Inhibition of anti-IgM-stimulated human B cell proliferation assessed as [3H]thymidine incorporation preincubated for 30 mins measured after 3 days. The data set is classed as functional, cell-based. The conditions noted are these: Homo sapiens, B-cell; read-out: IC50. In general terms: Dividing cells build labelled thymidine or BrdU into new DNA.
The target in data set [7] is T4, Tyrosine-protein kinase BTK (Homo sapiens, UniProt Q06187). In words: Inhibition of human full-length BTK expressed in Sf9 cells using FAM-Srctide peptide as substrate preincubated for 60 mins measured after 60 mins by TR-FRET Assay. A digest of the protocol: as §1
Data set [8] addresses T2, Tyrosine-protein kinase Lyn. As to the kind of experiment: Inhibition of LYN-A expressed in Sf9 cells after 60 mins by TR-FRET Assay.
Data set [9] deals with T3, Proto-oncogene tyrosine-protein kinase Src. As to the kind of experiment: Inhibition cSRC expressed in Sf9 cells after 60 mins by TR-FRET Assay.
Data set [10] in a line: Clearance in mouse at 2 mg/kg, iv. It counts as ADME, organism-based. The conditions noted are these: in vivo. Also on record: dose 2 mg/kg, route intravenous.
Data set [11] can be described thus: Cmax in mouse at 10 mg/kg, po. The data set is classed as ADME, organism-based. Details: dose 10 mg/kg, route oral. The conditions noted are these: in vivo.
The nature of data set [12]: Tmax in mouse at 10 mg/kg, po. The data set is classed as ADME, organism-based. Details: dose 10 mg/kg, route oral. The conditions noted are these: in vivo. The essentials: (§2)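 Mouse pharmacokinetics from single dosing at 2 mg/kg iv and 10 mg/kg po. The study derived AUC, T1/2, clearance, Vss, Tmax, Cmax and oral bioavailability (%F) from the paired iv and po arms.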

Data set [13] concerns the target T4, Tyrosine-protein kinase BTK. In words: Inhibition of human full-length BTK expressed in Sf9 cells using FAM-Srctide peptide as substrate after 60 mins by TR-FRET Assay.
Data set [14] in a line: AUC (0 to infinity) in mouse at 2 mg/kg, iv. It counts as ADME, organism-based. Also on record: time infinity, dose 2 mg/kg, route intravenous. The conditions noted are these: plasma.
Data set [15] has as its target T5, Epidermal growth factor receptor (Homo sapiens, UniProt P00533). As to the kind of experiment: Inhibition of EGFR after 60 mins by TR-FRET Assay.
In data set [16] the target is Tyrosine-protein kinase Lck (Homo sapiens, UniProt P06239). In words: Inhibition of C-terminal His6-tagged human full-length LCK expressed in Sf9 cells preincubated for 60 mins measured after 60 mins by TR-FRET Assay.
In data set [17] the target is T5, Epidermal growth factor receptor. In words: Inhibition of EGFR preincubated for 60 mins measured after 60 mins by TR-FRET Assay.
A short description of data set [18]: Volume of distribution at steady state in mouse at 2 mg/kg, iv. The data set is classed as ADME, organism-based. Details: dose 2 mg/kg, route intravenous. The conditions noted are these: in vivo, read-out: Vdss. A digest of the protocol:
as §2

The nature of data set [19]: Half life in mouse at 2 mg/kg, iv. The data set is classed as ADME, organism-based. Details: dose 2 mg/kg, route intravenous. The conditions noted are these: in vivo.
A short description of data set [20]: Oral bioavailability in mouse at 10 mg/kg. The conditions noted are these: in vivo. It counts as ADME, organism-based. A digest of the protocol:
as §2

The EC50 is the concentration giving half of the maximal effect. A low value points to higher potency in that assay. One may read the IC50 as the concentration that inhibits the measured activity by half. As usually defined, the AUC(0-inf) is the area under the concentration-time curve extrapolated to infinity. By half-life is commonly meant the time needed for the level to fall by half in the phase considered. High values mean slow loss, low ones fast loss. By clearance is commonly meant a measure of how efficiently the substance is removed, as volume per time. The term Cmax denotes the maximum level reached in the sampled fluid or tissue. Broadly, the Tmax is the time at which the peak concentration occurs. Usually bioavailability stands for the share of a dose that reaches the circulation, judged against a reference dose that is usually intravenous. A low value points to little systemic uptake.

Structures are written as SMILES.

T2 sequence (P07948 whole entry): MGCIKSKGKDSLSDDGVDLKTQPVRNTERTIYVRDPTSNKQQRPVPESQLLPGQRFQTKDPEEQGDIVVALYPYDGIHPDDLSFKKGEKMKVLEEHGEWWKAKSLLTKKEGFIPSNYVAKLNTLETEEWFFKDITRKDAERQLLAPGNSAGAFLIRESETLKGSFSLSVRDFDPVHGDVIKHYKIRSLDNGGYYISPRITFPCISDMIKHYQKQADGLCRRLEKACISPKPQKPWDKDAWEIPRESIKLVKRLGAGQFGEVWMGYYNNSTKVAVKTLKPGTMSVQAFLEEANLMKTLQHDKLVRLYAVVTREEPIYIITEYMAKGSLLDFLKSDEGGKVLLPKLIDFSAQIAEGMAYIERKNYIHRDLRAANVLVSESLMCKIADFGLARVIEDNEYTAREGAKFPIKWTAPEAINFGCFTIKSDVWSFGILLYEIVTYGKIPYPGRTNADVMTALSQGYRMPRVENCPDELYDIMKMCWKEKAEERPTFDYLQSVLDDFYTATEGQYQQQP
T4 sequence (Q06187 whole entry): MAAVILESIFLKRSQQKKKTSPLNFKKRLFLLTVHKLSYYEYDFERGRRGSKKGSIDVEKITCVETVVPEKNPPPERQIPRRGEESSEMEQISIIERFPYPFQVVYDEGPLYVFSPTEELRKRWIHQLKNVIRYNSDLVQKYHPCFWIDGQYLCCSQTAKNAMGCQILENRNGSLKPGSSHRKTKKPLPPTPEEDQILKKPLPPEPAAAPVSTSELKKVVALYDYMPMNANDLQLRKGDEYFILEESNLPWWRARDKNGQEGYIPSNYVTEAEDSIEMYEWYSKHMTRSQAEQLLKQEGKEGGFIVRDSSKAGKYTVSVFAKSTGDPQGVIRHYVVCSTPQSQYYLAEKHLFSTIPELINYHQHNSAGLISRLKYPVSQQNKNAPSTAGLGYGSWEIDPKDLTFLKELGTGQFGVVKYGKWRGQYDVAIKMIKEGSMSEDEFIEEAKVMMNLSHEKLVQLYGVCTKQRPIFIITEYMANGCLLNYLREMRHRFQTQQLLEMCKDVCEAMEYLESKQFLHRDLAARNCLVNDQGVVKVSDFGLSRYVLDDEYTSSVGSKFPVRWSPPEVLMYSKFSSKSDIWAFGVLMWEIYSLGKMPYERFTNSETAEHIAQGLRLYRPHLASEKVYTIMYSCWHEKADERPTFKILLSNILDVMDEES
T3 sequence (P12931 2-536 limits assumed): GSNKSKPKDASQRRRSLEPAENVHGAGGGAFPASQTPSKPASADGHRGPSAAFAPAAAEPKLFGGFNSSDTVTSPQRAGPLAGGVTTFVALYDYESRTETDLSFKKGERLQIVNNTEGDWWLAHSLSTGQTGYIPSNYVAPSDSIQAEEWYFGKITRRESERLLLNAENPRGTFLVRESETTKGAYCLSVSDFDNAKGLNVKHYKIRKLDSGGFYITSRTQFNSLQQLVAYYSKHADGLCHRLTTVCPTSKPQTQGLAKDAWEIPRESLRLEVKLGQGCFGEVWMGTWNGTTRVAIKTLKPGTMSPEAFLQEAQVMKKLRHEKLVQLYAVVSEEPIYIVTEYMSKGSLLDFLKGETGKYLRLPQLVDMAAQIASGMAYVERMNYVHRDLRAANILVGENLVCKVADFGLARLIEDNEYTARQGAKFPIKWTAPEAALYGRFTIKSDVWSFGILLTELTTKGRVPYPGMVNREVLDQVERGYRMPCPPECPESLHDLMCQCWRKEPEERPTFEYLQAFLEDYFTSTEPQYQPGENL
T5 sequence (P00533 whole entry): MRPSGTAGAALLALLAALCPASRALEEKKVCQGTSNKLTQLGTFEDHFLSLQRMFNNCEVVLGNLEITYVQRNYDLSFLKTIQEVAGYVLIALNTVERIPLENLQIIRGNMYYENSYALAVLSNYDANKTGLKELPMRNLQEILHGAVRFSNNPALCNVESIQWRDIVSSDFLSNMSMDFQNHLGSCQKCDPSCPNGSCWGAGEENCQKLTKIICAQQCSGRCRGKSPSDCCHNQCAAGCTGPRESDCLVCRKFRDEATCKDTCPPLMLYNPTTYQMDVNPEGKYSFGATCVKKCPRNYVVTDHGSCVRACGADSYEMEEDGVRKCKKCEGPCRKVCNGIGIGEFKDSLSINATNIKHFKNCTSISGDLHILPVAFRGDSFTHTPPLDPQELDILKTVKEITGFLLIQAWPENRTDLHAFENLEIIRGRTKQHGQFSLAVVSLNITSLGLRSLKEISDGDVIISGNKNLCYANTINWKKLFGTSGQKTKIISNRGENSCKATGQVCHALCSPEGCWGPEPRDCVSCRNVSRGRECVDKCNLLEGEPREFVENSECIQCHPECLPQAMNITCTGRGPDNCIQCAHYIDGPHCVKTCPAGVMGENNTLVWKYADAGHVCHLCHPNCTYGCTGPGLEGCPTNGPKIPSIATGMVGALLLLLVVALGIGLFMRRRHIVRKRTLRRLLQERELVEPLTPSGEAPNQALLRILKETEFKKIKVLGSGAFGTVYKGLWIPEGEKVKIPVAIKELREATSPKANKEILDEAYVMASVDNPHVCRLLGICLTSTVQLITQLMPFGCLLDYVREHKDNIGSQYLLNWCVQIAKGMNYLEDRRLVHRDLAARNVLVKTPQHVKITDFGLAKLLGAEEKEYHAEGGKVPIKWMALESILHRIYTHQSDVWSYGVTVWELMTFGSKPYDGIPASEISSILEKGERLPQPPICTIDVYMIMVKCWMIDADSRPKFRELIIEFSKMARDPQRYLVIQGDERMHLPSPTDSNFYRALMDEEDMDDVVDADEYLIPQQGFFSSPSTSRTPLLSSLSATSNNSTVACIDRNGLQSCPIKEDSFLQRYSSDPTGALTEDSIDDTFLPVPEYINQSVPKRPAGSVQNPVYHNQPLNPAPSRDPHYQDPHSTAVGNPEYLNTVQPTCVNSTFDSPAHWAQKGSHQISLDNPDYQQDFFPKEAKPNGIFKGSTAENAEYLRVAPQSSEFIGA
Sequence of Tyrosine-protein kinase Lck (P06239 whole entry): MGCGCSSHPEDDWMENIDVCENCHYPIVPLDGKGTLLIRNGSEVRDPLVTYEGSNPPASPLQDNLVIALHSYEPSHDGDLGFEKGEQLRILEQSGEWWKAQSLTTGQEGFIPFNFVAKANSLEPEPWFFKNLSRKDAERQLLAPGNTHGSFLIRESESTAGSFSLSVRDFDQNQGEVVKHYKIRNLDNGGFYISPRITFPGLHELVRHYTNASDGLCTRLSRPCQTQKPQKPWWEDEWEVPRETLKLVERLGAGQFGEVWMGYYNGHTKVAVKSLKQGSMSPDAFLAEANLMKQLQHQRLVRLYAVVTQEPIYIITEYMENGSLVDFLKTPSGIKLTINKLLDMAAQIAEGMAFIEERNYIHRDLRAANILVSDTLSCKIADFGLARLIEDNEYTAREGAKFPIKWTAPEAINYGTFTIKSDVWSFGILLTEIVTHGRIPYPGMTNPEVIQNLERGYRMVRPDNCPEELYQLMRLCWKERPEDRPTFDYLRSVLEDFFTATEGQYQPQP

As to `Clc1cc2c(cc1Cl)Oc1cc(Cl)c(Cl)cc1O2` [2,3,7,8-TETRACHLORODIBENZO-P-DIOXIN], in [1], the EC50 was 0.03 nM.

Take `Cc1ccc(F)cc1Nc1nc2cc(Cl)c(N(C)C(=O)/C=C/CN(C)C)cc2n2cncc12`: the IC50 in data set [2] is 3020 nM; in data set [5] it was 410 nM; in data set [6], 5.84 nM; in [7], 2.6 nM; in data set [8] it was 3390 nM; in [9] it was 1620 nM. Further, the IC50 in data set [13] came to 3.98 nM; in data set [15] it was 68 nM; in data set [16], 2790 nM; in data set [17], 3.35 nM. Moreover, the AUC(0-inf) was found to be 3620 ng·h/mL in data set [3] and 1120 ng·h/mL in data set [14]. The half-life was 2.7 h in [4] and 2.2 h in [19]. Also, in data set [10], the clearance worked out at 26.6 mL/min/kg. In [11], this compound returned a Cmax of 454 ng/mL. In addition, the Tmax in data set [12] was 3 h. Further, the concentration for a half-maximal effect (EC50) in [1] was more than 10000 nM. In addition, the Vd in data set [18] was 4.51 L/kg. In addition, in [20], the bioavailability is 58%.

Take `Cc1ccc(F)cc1Nc1nc2ccc(N(C)C(=O)/C=C/CN(C)C)cc2n2cncc12`: the IC50 in data set [6] was 4.88 nM; in data set [8] it was 1420 nM; in [13], 3.33 nM. This compound also yielded an EC50 in data set [1] of more than 10000 nM.

Turning to `Cc1cc(F)ccc1Oc1nc2ccc(N(C)C(=O)/C=C/CN(C)C)cc2n2cncc12`, the figures for the IC50 in [6], in data set [8] and in data set [13] were 228 nM, 3730 nM and 6.58 nM, respectively. In [1], this compound showed an EC50 of more than 10000 nM.
